Assay results taken from ChEMBL document CHEMBL1909624, “BRN-103, a novel nicotinamide derivative, inhibits VEGF-induced angiogenesis and proliferation in human umbilical vein endothelial cells” (2011).
Blank lines part the entries; values can stand above or below the compound they belong to. The source made the active and inactive calls. The rule behind the calls is not given here.

How the values were obtained:
HUVEC [1] = experiment: Antiangiogenic activity in HUVEC assessed as decrease in VEGF-induced cell migration at 50 uM after 24 hrs by transwell migration assay; format: functional, cell-based; settings: Homo sapiens
HUVEC [2] = experiment: Cytotoxicity against human HUVEC; format: functional
[3] = molecular target: T1, Nitric oxide synthase 3 (Homo sapiens) (UniProt P29474); experiment: Inhibition of eNOS phosphorylation at […] in VEGF-stimulated HUVEC at 1 uM preincubated for 1 hr before VEGF induction measured after 1 hr by Western blot analysis
T1 sequence (whole entry): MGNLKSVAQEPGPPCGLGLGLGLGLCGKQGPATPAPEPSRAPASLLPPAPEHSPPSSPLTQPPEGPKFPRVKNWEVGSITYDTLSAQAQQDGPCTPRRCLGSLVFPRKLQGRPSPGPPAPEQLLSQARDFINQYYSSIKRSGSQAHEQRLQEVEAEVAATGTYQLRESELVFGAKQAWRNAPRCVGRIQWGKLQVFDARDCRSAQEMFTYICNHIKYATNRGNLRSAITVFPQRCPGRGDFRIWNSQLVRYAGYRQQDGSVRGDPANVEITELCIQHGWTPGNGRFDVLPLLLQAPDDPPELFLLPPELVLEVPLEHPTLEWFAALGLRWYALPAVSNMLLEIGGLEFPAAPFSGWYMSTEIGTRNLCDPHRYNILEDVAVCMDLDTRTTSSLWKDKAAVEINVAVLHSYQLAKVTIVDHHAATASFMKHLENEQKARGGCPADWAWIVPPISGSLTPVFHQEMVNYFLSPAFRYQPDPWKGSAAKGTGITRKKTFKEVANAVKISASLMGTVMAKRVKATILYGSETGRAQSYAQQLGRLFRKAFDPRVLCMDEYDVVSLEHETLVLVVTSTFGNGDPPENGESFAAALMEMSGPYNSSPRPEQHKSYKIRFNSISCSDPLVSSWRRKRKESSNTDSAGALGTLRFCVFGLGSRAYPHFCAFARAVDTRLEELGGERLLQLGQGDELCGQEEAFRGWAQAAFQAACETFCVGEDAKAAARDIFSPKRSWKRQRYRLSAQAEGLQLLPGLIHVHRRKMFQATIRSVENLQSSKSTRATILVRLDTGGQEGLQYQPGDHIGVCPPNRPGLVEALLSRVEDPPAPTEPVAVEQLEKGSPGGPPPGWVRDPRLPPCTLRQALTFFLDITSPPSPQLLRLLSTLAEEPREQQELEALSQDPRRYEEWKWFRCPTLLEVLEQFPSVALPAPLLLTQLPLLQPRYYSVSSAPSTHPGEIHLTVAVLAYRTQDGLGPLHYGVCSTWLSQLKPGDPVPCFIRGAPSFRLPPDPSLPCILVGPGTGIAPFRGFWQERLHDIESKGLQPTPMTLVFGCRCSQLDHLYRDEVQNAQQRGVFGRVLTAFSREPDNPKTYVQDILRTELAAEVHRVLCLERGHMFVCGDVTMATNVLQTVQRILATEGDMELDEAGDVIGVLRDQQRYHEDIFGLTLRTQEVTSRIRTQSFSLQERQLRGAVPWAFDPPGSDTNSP
Method in brief: (§1)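 0.1% serum-starved HUVECs were pretreated with compound for 1 h, then given 10 ng/ml VEGF for 5 min (p-ERK), 30 min (p-AKT) or 1 h (p-eNOS). Lysates were Western-blotted with phospho-specific and total AKT, ERK and eNOS antibodies. Bands were quantified as the mean of three experiments with SD; ANOVA with Dunnett's test.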

HUVEC [4] = experiment: Antiangiogenic activity in HUVEC assessed as decrease in VEGF-induced cell migration at 1 uM after 24 hrs by transwell migration assay; format: functional, cell-based; settings: Homo sapiens
Method in brief: (§2)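 HUVECs were seeded in a Boyden chamber on a porous membrane, with test compound in 0.1% EBM in the upper chamber and 10 ng/ml VEGF in the lower. After 24 h, cells that had crossed the pores were counted. Mean of three independent experiments with SD; ANOVA with Dunnett's post-hoc test.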

HUVEC [5] = experiment: Inhibition of AKT phosphorylation at Ser-473 in VEGF-stimulated HUVEC at 1 uM preincubated for 1 hr before VEGF induction measured after 30 mins by Western blot analysis; format: cell-based; settings: Homo sapiens; method in brief: as §1
HUVEC [6] = experiment: Antiangiogenic activity in HUVEC assessed as inhibition of VEGF-induced cell proliferation at 1 uM by BrdU incorporation assay; format: functional, cell-based; settings: Homo sapiens
Method in brief: (§3)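 DNA synthesis was measured by BrdU incorporation in 0.1% serum-starved HUVECs stimulated with VEGF, with or without compound. Incorporated BrdU was detected with an anti-BrdU monoclonal antibody using a commercial ELISA kit. Mean of three experiments with SD; ANOVA with Dunnett's post-hoc test.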

HUVEC [7] = experiment: Inhibition of ERK phosphorylation at Thr202/Tyr204 in VEGF-stimulated HUVEC at 1 uM preincubated for 1 hr before VEGF induction measured after 5 mins by Western blot analysis; format: cell-based; settings: Homo sapiens; method in brief: as §1
HUVEC [8] = experiment: Antiangiogenic activity in HUVEC assessed as decrease in VEGF-induced cell migration at 25 uM after 24 hrs by transwell migration assay; format: functional, cell-based; settings: Homo sapiens
HUVEC [9] = experiment: Antiangiogenic activity in VEGF-stimulated HUVEC assessed as inhibition of capillary tube formation preincubated for 1 hr measured after 6 hrs by photographic analysis; format: functional, cell-based; settings: Homo sapiens
Method in brief: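 HUVECs were pretreated with compound for 1 h, then seeded at 4–7 × 10⁴ cells on growth factor-reduced Matrigel in EBM with or without 10 ng/ml VEGF. After 6 h, tubes were photographed at ×100 and counted manually in low-power fields. Mean of three experiments with SD.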

HUVEC [10] = experiment: Antiangiogenic activity in HUVEC assessed as decrease in VEGF-induced cell migration after 24 hrs by transwell migration assay; format: functional, cell-based; settings: Homo sapiens; method in brief: as §2
HUVEC [11] = experiment: Inhibition of ERK phosphorylation at Thr202/Tyr204 in VEGF-stimulated HUVEC preincubated for 1 hr before VEGF induction measured after 5 mins by Western blot analysis; format: cell-based; settings: Homo sapiens; method in brief: as §1
[12] = molecular target: T1, Nitric oxide synthase 3 (Homo sapiens); experiment: Inhibition of eNOS phosphorylation at […] in VEGF-stimulated HUVEC preincubated for 1 hr before VEGF induction measured after 1 hr by Western blot analysis; method in brief: as §1
Aorta = experiment: Inhibition of VEGF-induced angiogenesis in C57BL/6 mouse aortic rings assessed as decrease in microvessel sprouting after 7 days; format: functional, tissue-based
HUVEC [13] = experiment: Antiangiogenic activity in HUVEC assessed as decrease in VEGF-induced cell migration at 10 uM after 24 hrs by transwell migration assay; format: functional, cell-based; settings: Homo sapiens
HUVEC [14] = experiment: Antiangiogenic activity in HUVEC assessed as inhibition of VEGF-induced cell proliferation by BrdU incorporation assay; format: functional, cell-based; settings: Homo sapiens; method in brief: as §3
HUVEC [15] = experiment: Antiangiogenic activity in HUVEC assessed as decrease in VEGF-induced cell migration after 24 hrs by wound healing assay; settings: Homo sapiens
[16] = molecular target: Vascular endothelial growth factor receptor 2 (Homo sapiens) (UniProt P35968); experiment: Inhibition of VEGFR2 phosphorylation at tyr-1175 in VEGF-stimulated HUVEC preincubated for 1 hr before VEGF induction measured after 5 mins by Western blot analysis
Method in brief: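 HUVECs were pretreated with compound for 1 h, stimulated with 10 ng/ml VEGF for 5 min, and lysed. Western blot used an anti-phospho-VEGFR2 antibody, with total VEGFR and β-actin as internal controls. Blot representative of three separate experiments.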

HUVEC [17] = experiment: Inhibition of AKT phosphorylation at Ser-473 in VEGF-stimulated HUVEC preincubated for 1 hr before VEGF induction measured after 30 mins by Western blot analysis; format: cell-based; settings: Homo sapiens; method in brief: as §1

Sequence of Vascular endothelial growth factor receptor 2 (Homo sapiens) (P35968 whole entry): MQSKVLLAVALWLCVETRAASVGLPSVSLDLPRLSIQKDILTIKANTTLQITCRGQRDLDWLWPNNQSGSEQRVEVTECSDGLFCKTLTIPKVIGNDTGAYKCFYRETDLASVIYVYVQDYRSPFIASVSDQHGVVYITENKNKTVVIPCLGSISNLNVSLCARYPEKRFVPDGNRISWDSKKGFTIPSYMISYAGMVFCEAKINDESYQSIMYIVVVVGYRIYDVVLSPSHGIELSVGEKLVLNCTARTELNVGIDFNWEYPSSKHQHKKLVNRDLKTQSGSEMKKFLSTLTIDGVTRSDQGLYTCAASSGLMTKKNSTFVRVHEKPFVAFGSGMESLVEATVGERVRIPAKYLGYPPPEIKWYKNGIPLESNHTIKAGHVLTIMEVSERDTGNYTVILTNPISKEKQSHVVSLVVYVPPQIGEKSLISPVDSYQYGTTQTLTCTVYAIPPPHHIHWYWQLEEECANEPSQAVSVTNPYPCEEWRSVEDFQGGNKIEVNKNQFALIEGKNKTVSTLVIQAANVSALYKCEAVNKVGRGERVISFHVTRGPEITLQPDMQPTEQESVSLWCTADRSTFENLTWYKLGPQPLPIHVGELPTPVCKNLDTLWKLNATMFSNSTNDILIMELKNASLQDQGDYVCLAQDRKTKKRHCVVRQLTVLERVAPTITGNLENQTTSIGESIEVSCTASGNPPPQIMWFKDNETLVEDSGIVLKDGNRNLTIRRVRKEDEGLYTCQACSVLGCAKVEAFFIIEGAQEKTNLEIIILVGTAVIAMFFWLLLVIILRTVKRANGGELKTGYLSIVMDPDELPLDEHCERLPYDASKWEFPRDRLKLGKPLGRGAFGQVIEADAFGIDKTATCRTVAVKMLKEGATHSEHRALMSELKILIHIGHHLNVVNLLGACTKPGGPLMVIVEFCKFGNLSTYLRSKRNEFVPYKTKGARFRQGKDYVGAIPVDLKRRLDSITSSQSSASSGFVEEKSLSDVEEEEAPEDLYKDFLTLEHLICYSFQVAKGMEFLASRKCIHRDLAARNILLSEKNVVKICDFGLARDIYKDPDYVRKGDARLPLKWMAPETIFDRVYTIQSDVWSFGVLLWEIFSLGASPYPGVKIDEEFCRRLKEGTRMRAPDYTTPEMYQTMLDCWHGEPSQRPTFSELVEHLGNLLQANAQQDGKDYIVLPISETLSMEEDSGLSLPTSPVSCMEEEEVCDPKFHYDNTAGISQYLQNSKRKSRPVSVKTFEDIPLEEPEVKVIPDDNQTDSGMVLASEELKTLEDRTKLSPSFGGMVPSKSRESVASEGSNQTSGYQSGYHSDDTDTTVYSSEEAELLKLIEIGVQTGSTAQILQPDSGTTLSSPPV

SMILES: COc1ccc(C(=O)N2CCN(c3ncccc3C(=O)Nc3cccc(Cl)c3)CC2)cc1
Activity (HUVEC [1]): Active | IC90 (HUVEC [2]): > 50 µM

SMILES: O=C(Nc1cccc(Cl)c1)c1cccnc1N1CCN(C(=O)c2cccc(F)c2)CC1
Activity (HUVEC [1]): Active | IC90 (HUVEC [2]): > 50 µM

inhibition [3]: Active
SMILES: CCN(CC)CCNC(=O)c1c(C)[nH]c(/C=C2\C(=O)Nc3ccc(F)cc32)c1C [SUNITINIB]
Activity (HUVEC [4]): Active | inhibition (HUVEC [5]): inactive | IC90 (HUVEC [2]): 1 µM | inhibition (HUVEC [6]): Active | inhibition (HUVEC [7]): Active

SMILES: O=C(Nc1cccc(Cl)c1)c1cccnc1NC[C@@H]1CN(Cc2ccc(F)cc2)C(=O)CO1
Activity (HUVEC [1]): Active | IC90 (HUVEC [2]): > 50 µM

SMILES: O=C(Nc1cccc(Cl)c1)c1cccnc1NC1CCN(CO)CC1
Activity (HUVEC [8]): Active | IC90 (HUVEC [2]): 29.2 µM

inhibition [12]: Dose-dependent effect | inhibition [16]: Dose-dependent effect
SMILES: O=C(Nc1cccc(Cl)c1)c1cccnc1NC1CCN(Cc2ccccc2)CC1
inhibition (HUVEC [9]): Dose-dependent effect | Activity (HUVEC [10]): Dose-dependent effect | inhibition (HUVEC [11]): Dose-dependent effect | inhibition (Aorta): Dose-dependent effect | Activity (HUVEC [13]): Active | inhibition (HUVEC [14]): Dose-dependent effect | IC90 (HUVEC [2]): 9.42 µM | Activity (HUVEC [15]): Dose-dependent effect | inhibition (HUVEC [17]): Dose-dependent effect
